Measurements from ChEMBL document CHEMBL4270511, “Rational design and screening of peptide-based inhibitors of heat shock factor 1 (HSF1)” (Bioorg Med Chem, 2018).
Calls of active or inactive are those of the source. No cut-off for these calls is given here.

Key:
[1] = target: T1, Heat shock factor protein 1 (Homo sapiens) (UniProt Q00613); experiment: Inhibition of recombinant human HSF1 expressed in Escherichia coli BL21 (DE3) assessed as reduction in HSF1 trimer-5-fluorescein labeled HSE interaction at 400 uM preincubated for 1 hr followed by DNA tracer addition and measured after 15 mins by competitive fluorescence polarization assay
T1 sequence (whole entry): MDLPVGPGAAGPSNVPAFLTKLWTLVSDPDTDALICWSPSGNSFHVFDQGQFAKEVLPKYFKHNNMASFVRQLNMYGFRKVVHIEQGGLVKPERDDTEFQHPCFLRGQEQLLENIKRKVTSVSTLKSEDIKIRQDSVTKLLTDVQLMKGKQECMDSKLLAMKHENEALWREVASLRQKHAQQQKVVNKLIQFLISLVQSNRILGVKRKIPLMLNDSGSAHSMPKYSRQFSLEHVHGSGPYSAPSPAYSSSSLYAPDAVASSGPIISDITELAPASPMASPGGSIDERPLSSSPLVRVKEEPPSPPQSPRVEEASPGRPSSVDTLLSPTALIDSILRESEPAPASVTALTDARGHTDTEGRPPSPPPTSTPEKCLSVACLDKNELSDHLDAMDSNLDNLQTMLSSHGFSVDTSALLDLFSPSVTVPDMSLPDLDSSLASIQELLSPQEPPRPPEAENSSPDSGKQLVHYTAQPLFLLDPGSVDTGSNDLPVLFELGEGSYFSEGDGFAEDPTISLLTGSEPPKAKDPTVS
In short: (§1)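 His-HSF1 trimer, expressed in BL21 E. coli and isolated by SEC, was shaken with peptide in DMSO for 1 h at room temperature. 5-fluorescein HSE tracer was then added to give final 250 nM trimer, 15 nM tracer and 5% DMSO, followed by 15 min shaking. FP read at 485/530 nm. Single-point final peptide level 400 μM, scored as % inhibition relative to DMSO and tracer-only signals. Dose-response used serial dilutions from 800 μM, with nonlinear-regression IC₅₀ fitting. Duplicates.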

[2] = target: T1, Heat shock factor protein 1 (Homo sapiens); experiment: Disruption of full length human HSF1 trimer structure at 20 uM after 30 mins by Western blot analysis
In short: (§2)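 SEC-purified full-length human HSF1 trimer (2 μM) incubated with 20 μM peptide (10-fold molar excess) or DMSO (2% v/v) at 4 °C for 30 min. Samples then run on Sephacryl S-400 SEC, and collected fractions analysed by immunoblot to follow oligomeric state.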

[3] = target: T1, Heat shock factor protein 1 (Homo sapiens); experiment: Disruption of full length human HSF1 trimer structure at 20 uM after 30 mins by SDS-PAGE analysis
[4] = target: T2, Heat shock factor protein 1 (Homo sapiens, UniProt Q00613); experiment: (§3) Inhibition of recombinant human HSF1 expressed in Escherichia coli BL21 (DE3) assessed as reduction in HSF1 trimer-5-fluorescein labeled HSE interaction preincubated for 1 hr followed by DNA tracer addition and measured after 15 mins by competitive fluorescence polarization assay; in short: as §1
T2 sequence (Q00613 whole entry): T1 sequence (whole entry)

[5] = target: T1, Heat shock factor protein 1 (Homo sapiens); experiment: as §3; in short: as §1
[6] = target: T1, Heat shock factor protein 1 (Homo sapiens); experiment: Disruption of full length human HSF1 trimer structure at 20 uM after 30 mins by size-exclusion chromatographic method; in short: as §2
[7] = target: T2, Heat shock factor protein 1; experiment: (§4) Inhibition of recombinant human HSF1 expressed in Escherichia coli BL21 (DE3) assessed as reduction in HSF1 trimer-5-fluorescein labeled HSE interaction preincubated of protein with DNA tracer up to 24 hrs followed by compound addition and measured after 15 mins by fluorescence polarization assay; conditions: in the assay text read “measured after 1 hr” for “measured after 15 mins”
In short: (§5)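 Peptide added to a pre-formed complex of HSF1 trimer (250 nM) and 5-fluorescein HSE tracer (15 nM), then co-incubated a further 1 h before FP reading at 485/530 nm. Buffer was 25 mM HEPES, 75 mM NaCl, pH 7.5, 10 mM MgCl₂, 0.01% Triton-X. IC₅₀ from nonlinear regression; duplicate experiments.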

[8] = target: T1, Heat shock factor protein 1 (Homo sapiens); experiment: as §4; conditions: in the assay text read “measured after 1 hr” for “measured after 15 mins”; in short: as §5
[9] = system: DNA; experiment: Binding affinity to 5-fluorescein labeled HSE DNA (unknown origin) after 15 mins to 24 hrs by fluorescence polarization method; type: nucleic-acid assay
In short: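 Tracer-binding control: peptides serially diluted from 400 μM, incubated with 15 nM 5-fluorescein HSE tracer alone (no protein) for 15 min, 1 h, 3 h and 24 h. Read by FP at excitation 485 nm and emission 530 nm, with 15-min mP values plotted. Buffer was 25 mM HEPES, 75 mM NaCl, pH 7.5, 10 mM MgCl₂, 0.01% Triton-X. Triplicates.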

## Ac-DAMDSNL-NH2
[1]
  inhibition: 21%

## Ac-DKNELSDHL-NH2
[1]
  inhibition: 0.4%

## Ac-DKNELSDHLDAMDSNL-NH2
[2]
  Activity: inactive
[3]
  Activity: inactive
[4]
  IC50: 13 µM
[5]
  inhibition: Dose-dependent effect
[6]
  Activity: inactive
[7]
  IC50: 14 µM
[8]
  inhibition: Dose-dependent effect
[1]
  inhibition: 91%

## Ac-DVQLMKGKQECMDSKLLAMKHENEALWREV-NH2
[1]
  inhibition: 8.1%

## Ac-HLDAMDSNLDNLQTMLSSHGFSVDTSALLD-NH2
[4]
  IC50: 150 µM
[5]
  inhibition: Dose-dependent effect
[1]
  inhibition: 64%

## Ac-IKIRQDSVTKLLTDVQLMKGKQECMDSK-NH2
[1]
  inhibition: > 100%

## Ac-LAMKHENEAL-NH2
[1]
  inhibition: 8.2%

## Ac-LAMKHENEALWREVASLRQKHAQQQKVVNKL-NH2
[9]
  Activity: Active

## Ac-RQKHAQQQKVVNKL-NH2
[1]
  inhibition: 22%

## Ac-WREVASL-NH2
[1]
  inhibition: 27%
